Laboratory results as given in ChEMBL document CHEMBL3046238, “Synthesis and biological activity evaluation of 1,2,3-thiadiazole derivatives as potential elicitors with highly systemic acquired resistance” (2009).
The source made the active and inactive calls. The calls are words filed in the database; no cut-off is given here.

Experiments:
Type in all cases: functional
Alternaria kikuchiana = test: Antifungal activity against Alternaria kikuchiana assessed as growth inhibition at 50 ug/mL measured after 2 days post dose; details: for inhibition of growth at 50 µg/mL: 48 h, read-out: GI
Fusarium fujikuroi = test: Antifungal activity against Fusarium fujikuroi assessed as growth inhibition at 50 ug/mL measured after 2 days post dose; details: for inhibition of growth at 50 µg/mL: 48 h, read-out: GI
Alternaria solani = test: Antifungal activity against Alternaria solani assessed as growth inhibition at 50 ug/mL measured after 2 days post dose; details: 48 h, read-out: GI
Sclerotinia sclerotiorum = test: Antifungal activity against Sclerotinia sclerotiorum assessed as growth inhibition at 50 ug/mL measured after 2 days post dose; details: for inhibition of growth at 50 µg/mL: 48 h, read-out: GI
Tobacco mosaic virus [1] = test: (§1) Induction of systemic acquired resistance against Tobacco mosaic virus (TMV) in tobacco plants exposed to 500 ug/mL compound through leaf spray followed by 7 days culture under green house conditions assessed as inhibition of viral growth in leaves infected with Tobacco mosaic virus (TMV) measured 72 hr post viral infection by half-leaf juice rubbing method; parameters: scale not given: the % may be the effect or the level left
In short: (§2)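 Tobacco plants received compound by leaf spray or by soil irrigation, with double-distilled water as CK. Newly grown leaves were then rub-inoculated with TMV (5.88×10-2 μg/mL), and plants were kept at 25 °C for 72 h. Lesions on inoculated leaves were counted. Inhibition = (CK−A)/CK×100 from mean lesion numbers versus control.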

[2] = tested on: Fusarium oxysporum f. sp. vasinfectum; test: Antifungal activity against Fusarium oxysporum f. sp. vasinfectum assessed as growth inhibition at 50 ug/mL measured after 2 days post dose; details: for inhibition of growth at 50 µg/mL: 48 h, read-out: GI
Ustilaginoidea virens = test: Antifungal activity against Villosiclava virens assessed as growth inhibition at 50 ug/mL measured after 2 days post dose; details: for inhibition of growth at 50 µg/mL: 48 h, read-out: GI
Phomopsis asparagi = test: Antifungal activity against Phomopsis asparagi assessed as growth inhibition at 50 ug/mL measured after 2 days post dose; details: for inhibition of growth at 50 µg/mL: 48 h, read-out: GI
Fusarium graminearum = test: Antifungal activity against Fusarium graminearum assessed as growth inhibition at 50 ug/mL measured after 2 days post dose; details: 48 h, read-out: GI
In short: (§3)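 Compound stock at 500 μg/mL in DMF, diluted with sterile water in the dish and mixed into potato dextrose agar before setting. A 4 mm diameter fungal plug is placed on the plate and cultured at 24-26 °C. Colony diameter is measured after 2 days.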

[3] = tested on: Colletotrichum gloeosporioides; test: Antifungal activity against Glomerella cingulata assessed as growth inhibition at 50 ug/mL measured after 2 days post dose; details: for inhibition of growth at 50 µg/mL: 48 h, read-out: GI
Botrytis cinerea = test: Antifungal activity against Botryotinia fuckeliana assessed as growth inhibition at 50 ug/mL measured after 2 days post dose; details: for inhibition of growth at 50 µg/mL: 48 h, read-out: GI
Colletotrichum lagenaria = test: Antifungal activity against Colletotrichum lagenaria assessed as growth inhibition at 50 ug/mL measured after 2 days post dose; details: 48 h, read-out: GI
Cytospora mali = test: Antifungal activity against Valsa mali assessed as growth inhibition at 50 ug/mL measured after 2 days post dose; details: for inhibition of growth at 50 µg/mL: 48 h, read-out: GI
Alternaria mali = test: Antifungal activity against Alternaria mali assessed as growth inhibition at 50 ug/mL measured after 2 days post dose; details: for inhibition of growth at 50 µg/mL: 48 h, read-out: GI
Mycosphaerella arachidis = test: Antifungal activity against Mycosphaerella arachidis assessed as growth inhibition at 50 ug/mL measured after 2 days post dose; details: 48 h, read-out: GI
Fusarium oxysporum = test: Antifungal activity against Fusarium oxysporum assessed as growth inhibition at 50 ug/mL measured after 2 days post dose; details: for inhibition of growth at 50 µg/mL: 48 h, read-out: GI
Puccinia triticina = test: Antifungal activity against Puccinia triticina inoculated on 500 ug/mL compound pre-treated wheat plants with 3 to 5 leaves assessed as growth inhibition
In short: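 Healthy wheat plants at the 3-5 leaf stage were sprayed with compound (500 μg/mL) and then inoculated with spores. Inhibition percentage was calculated against the corresponding spore stack.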

Tobacco mosaic virus [4] = test: as §1, with “50” for “500”; parameters: scale not given: the % may be the effect or the level left; in short: as §2
Phytophthora infestans = test: Antifungal activity against Phytophthora infestans assessed as growth inhibition at 50 ug/mL measured after 2 days post dose; in short: as §3
[5] = tested on: Botryosphaeria berengeriana; test: Antifungal activity against Botryosphaeria berengeriana assessed as growth inhibition at 50 ug/mL measured after 2 days post dose; details: 48 h, read-out: GI
Rhizoctonia solani = test: Antifungal activity against Rhizoctonia solani assessed as growth inhibition at 50 ug/mL measured after 2 days post dose
Ceratobasidium cereale = test: Antifungal activity against Ceratobasidium cereale assessed as growth inhibition at 50 ug/mL measured after 2 days post dose

Row | Structure (SMILES) | inhibition of growth at 50 µg/mL (Alternaria kikuchiana) | inhibition of growth at 50 µg/mL (Fusarium fujikuroi) | inhibition of growth at 50 µg/mL (Alternaria solani) | inhibition of growth at 50 µg/mL (Sclerotinia sclerotiorum) | Activity (Tobacco mosaic virus [1]) | growth inhibition (GI) (Ustilaginoidea virens) | growth inhibition (GI) (Phomopsis asparagi) | inhibition of growth at 50 µg/mL (Fusarium graminearum) | inhibition of growth at 50 µg/mL (Botrytis cinerea) | inhibition of growth at 50 µg/mL (Colletotrichum lagenaria) | inhibition of growth at 50 µg/mL (Cytospora mali) | inhibition of growth at 50 µg/mL (Mycosphaerella arachidis) | inhibition of growth at 50 µg/mL [2] | inhibition of growth at 50 µg/mL (Ustilaginoidea virens) | growth inhibition (GI) (Puccinia triticina) | inhibition of growth at 50 µg/mL (Phomopsis asparagi) | inhibition of growth at 50 µg/mL [3] | inhibition of growth at 50 µg/mL (Alternaria mali) | inhibition of growth at 50 µg/mL (Fusarium oxysporum) | growth inhibition (GI) (Botrytis cinerea) | also measured
1 | CCCCCCc1cnc(NC(=O)c2snnc2C)s1 | 0% | 64.3% | 21% | 71.4% | 0% | inactive | inactive | 0% | 25% | 26.7% | 31% | 29.4% | – | – | – | – | – | – | – | – | growth inhibition (GI) [2]: inactive; growth inhibition (GI) [3]: inactive; growth inhibition (GI) (Alternaria mali): inactive; growth inhibition (GI) (Fusarium oxysporum): inactive
2 | CCc1sc(NC(=O)c2snnc2C)nc1-c1ccc(Cl)cc1Cl | 37.5% | 64.3% | 33.3% | 61.5% | 0% | – | – | 25% | 40% | 26.7% | 44.4% | 14.3% | 20% | 33.3% | 0% | 12.5% | 20.1% | 35% | 13.3% | – | –
3 | Cc1nnsc1C(=O)Nc1nc(-c2ccc(Cl)cc2)cs1 | 0% | 64.3% | 0% | 61.5% | 40% | – | – | 18.8% | 12% | 13.3% | 88.9% | 29.4% | 40% | 11.1% | 0% | 37.5% | 68.4% | 15% | 46.7% | – | –
4 | CCCc1sc(NC(=O)c2snnc2C)nc1-c1ccc(Cl)cc1Cl | – | 21.1% | 4% | 22.2% | 20% | inactive | inactive | 25% | – | 11.8% | 4.3% | 35.7% | 3.6% | – | 30% | – | 12% | 6.9% | 10% | inactive | growth inhibition (GI) (Alternaria kikuchiana): inactive
5 | Cc1nnsc1C(=O)Nc1nc(-c2ccccc2)cs1 | 37.5% | 64.3% | 15.8% | 47.3% | 70% | – | – | 18.8% | 8.3% | 6.7% | 22.2% | 14.3% | 40% | 55.6% | 0% | 6.3% | 15.8% | 10% | 13.3% | – | Activity (Tobacco mosaic virus [4]): 74%
6 | COc1ccc(-c2csc(NC(=O)c3snnc3C)n2)cc1 | – | 10.5% | 4% | 5.6% | 35% | inactive | inactive | 25% | – | 5.9% | 8.7% | 14.3% | 0% | – | 45% | – | 4% | 15.5% | 3.3% | inactive | growth inhibition (GI) (Alternaria kikuchiana): inactive
7 | Cc1csc(NC(=O)c2snnc2C)n1 | 17.6% | 64.3% | 35.7% | – | 70% | inactive | inactive | 7.1% | – | 17.6% | – | 29.4% | – | – | inactive | – | – | 50% | 15% | inactive | growth inhibition (GI) (Sclerotinia sclerotiorum): inactive; growth inhibition (GI) [2]: inactive; Activity (Tobacco mosaic virus [4]): 81%; growth inhibition (GI) [3]: inactive; growth inhibition (GI) (Cytospora mali): inactive
8 | CCc1cnc(NC(=O)c2snnc2C)s1 | 43.8% | 0% | 21% | 3.3% | 30% | – | – | 50% | 0% | 26.7% | 61.1% | 35.7% | 5% | 50% | – | 31.3% | 36.8% | 25% | 53.3% | – | –
9 | COc1ccc(-c2nnc(-c3snnc3C)o2)cc1 | – | 0% | 17.6% | 23.5% | 80% | – | – | 37.9% | 31% | – | 47.2% | 17.6% | 0% | 29.4% | 0% | – | 29.4% | 37.9% | 0% | – | growth inhibition (GI) (Phytophthora infestans): inactive; inhibition of growth at 50 µg/mL [5]: 33.3%; Activity (Tobacco mosaic virus [4]): 78%; inhibition of growth at 50 µg/mL (Rhizoctonia solani; 48 h, read-out: GI): 0%; inhibition of growth at 50 µg/mL (Ceratobasidium cereale; 48 h, read-out: GI): 31%
10 | Cc1nnsc1C(=O)Nc1nc(-c2ccc([N+](=O)[O-])cc2)cs1 | 0% | 5.3% | 20% | 11.1% | 0% | inactive | inactive | 37.5% | – | 17.6% | 26.1% | 35.7% | 14.3% | – | inactive | – | 8% | 24.1% | 13.3% | inactive | –
11 | CCc1cc(-c2nnc(-c3snnc3C)o2)nn1C | – | – | 17.9% | 0% | 20% | inactive | – | 27.8% | – | – | – | 33.3% | – | – | 20% | – | 42.1% | – | 26.5% | inactive | growth inhibition (GI) (Fusarium fujikuroi): inactive; growth inhibition (GI) [2]: inactive; inhibition of growth at 50 µg/mL (Phytophthora infestans; 48 h, read-out: GI): 17.1%; inhibition of growth at 50 µg/mL [5]: 16.7%; growth inhibition (GI) (Rhizoctonia solani): inactive; growth inhibition (GI) (Cytospora mali): inactive; growth inhibition (GI) (Ceratobasidium cereale): inactive; growth inhibition (GI) (Alternaria mali): inactive
